The values below come from BindingDB's records for doi:10.1016/j.bmcl.2006.08.108 (Merck Sharp and Dohme Research Laboratories, 2006).

Sequence of 5-hydroxytryptamine receptor 2A (P28223 whole entry): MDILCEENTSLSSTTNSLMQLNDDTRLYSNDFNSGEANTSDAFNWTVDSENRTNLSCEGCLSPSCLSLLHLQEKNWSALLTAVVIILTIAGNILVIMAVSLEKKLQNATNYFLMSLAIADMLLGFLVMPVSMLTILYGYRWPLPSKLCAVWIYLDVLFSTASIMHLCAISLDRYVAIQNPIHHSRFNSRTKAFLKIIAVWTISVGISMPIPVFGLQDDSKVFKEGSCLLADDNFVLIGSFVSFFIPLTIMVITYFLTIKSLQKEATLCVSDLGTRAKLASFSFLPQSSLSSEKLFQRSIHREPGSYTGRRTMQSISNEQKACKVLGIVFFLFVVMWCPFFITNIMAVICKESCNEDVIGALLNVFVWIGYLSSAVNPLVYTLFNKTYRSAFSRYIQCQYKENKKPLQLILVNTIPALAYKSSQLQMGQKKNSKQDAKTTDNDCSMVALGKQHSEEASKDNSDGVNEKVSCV

The assay deals with 5-hydroxytryptamine receptor 2A (Homo sapiens, UniProt P28223). The assay is described as follows: Displacement of [3H]ketanserin from human 5HT2A receptor expressed in CHOK1 cells. The essentials:
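Membranes from confluent CHO K1 cells expressing human 5-HT2A were incubated with [3H]ketanserin (76 Ci/mmol) for 15 min at 37 °C with shaking at 180 rpm. Buffer was 50 mM Tris pH 7.7, 0.1% ascorbate, pargyline, MgSO4 and 0.5 mM EDTA. Bound and free ligand were separated by GF/B filtration and the filters counted. Mianserin defined non-specific binding. Five-point log titrations were fitted with a four-parameter curve to give IC50 and Ki.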
As for `Cc1ccc(C2=NCCN=C(N3CCNCC3)C2)cc1` [5-(piperazin-1-yl)-7-p-tolyl-2,3-dihydro-1H-1,4-diazepine], the IC50 is > 1000 nM. In the case of `Cc1ccc(C2=NCCN=C(N3CCOCC3)C2)cc1` [5-morpholino-7-p-tolyl-2,3-dihydro-1H-1,4-diazepine] it was > 1000 nM. For `CCN(CC)C1=NCCN=C(c2ccccc2F)C1` [N,N-diethyl-7-(2-fluorophenyl)-2,3-dihydro-1H-1,4-diazepin-5-amine], the half-maximal inhibitory concentration (IC50) was > 1000 nM.

As for `CCN(CC)C1=NCCN=C(c2ccc(C)cc2)C1` [N,N-diethyl-7-p-tolyl-2,3-dihydro-1H-1,4-diazepin-5-amine], the IC50 is > 1000 nM. Next, `CC(C)(C)NC1=NCCN=C(c2ccc(F)cc2F)C1` [N-tert-butyl-7-(2,4-difluorophenyl)-2,3-dihydro-1H-1,4-diazepin-5-amine]: 11 nM; `Cc1ccc(C2=NCCN=C(NC(C)(C)C)C2)cc1` [N-tert-butyl-7-p-tolyl-2,3-dihydro-1H-1,4-diazepin-5-amine]: 11 nM.
